In brackets after ≈: the same amount, converted by molar mass.
How the values were obtained:
Type in all cases: functional
[1] = test system: Staphylococcus aureus; test: Antibacterial activity against methicillin-susceptible Staphylococcus aureus by CLSI M100-S17 method
[2] = test system: Staphylococcus aureus; test: Antibacterial activity against methicillin-susceptible Staphylococcus aureus assessed as susceptible isolates by CLSI M100-S17 method
[3] = test system: Staphylococcus aureus; test: Antibacterial activity against methicillin-susceptible Staphylococcus aureus assessed as intermediate isolates by CLSI M100-S17 method
[4] = test system: Staphylococcus aureus; test: Antibacterial activity against methicillin-resistant Staphylococcus aureus by CLSI M100-S17 method
[5] = test system: Staphylococcus epidermidis; test: Antibacterial activity against methicillin-susceptible Staphylococcus epidermidis by CLSI M100-S17 method
[6] = test system: Staphylococcus epidermidis; test: Antibacterial activity against methicillin-susceptible Staphylococcus epidermidis assessed as susceptible isolates by CLSI M100-S17 method
[7] = test system: Staphylococcus epidermidis; test: Antibacterial activity against methicillin-susceptible Staphylococcus epidermidis assessed as intermediate isolates by CLSI M100-S17 method
[8] = test system: Staphylococcus epidermidis; test: Antibacterial activity against methicillin-resistant Staphylococcus epidermidis by CLSI M100-S17 method
[9] = test system: Streptococcus pneumoniae; test: Antibacterial activity against Streptococcus pneumoniae by CLSI M100-S17 method
[10] = test system: Streptococcus pneumoniae; test: Antibacterial activity against Streptococcus pneumoniae assessed as susceptible isolates by CLSI M100-S17 method
Method in brief: (§1)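 CLSI broth microdilution on clinical isolates, using frozen in-house-prepared panels of test and comparator agents. MICs were read after 20 to 24 h incubation at 35°C in ambient air. Susceptible/intermediate categories were assigned by CLSI M100-S17 guidelines.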

[11] = test system: Streptococcus pyogenes; test: Antibacterial activity against Streptococcus pyogenes by CLSI M100-S17 method
[12] = test system: Streptococcus pyogenes; test: Antibacterial activity against Streptococcus pyogenes assessed as susceptible isolates by CLSI M100-S17 method; method in brief: as §1
[13] = test system: Streptococcus agalactiae; test: Antibacterial activity against Streptococcus agalactiae by CLSI M100-S17 method
[14] = test system: Streptococcus agalactiae; test: Antibacterial activity against Streptococcus agalactiae assessed as susceptible isolates by CLSI M100-S17 method; method in brief: as §1
[15] = test system: Enterococcus faecalis; test: Antibacterial activity against Enterococcus faecalis by CLSI M100-S17 method
[16] = test system: Enterococcus faecalis; test: Antibacterial activity against Enterococcus faecalis assessed as susceptible isolates by CLSI M100-S17 method
[17] = test system: Enterococcus faecalis; test: Antibacterial activity against Enterococcus faecalis assessed as intermediate isolates by CLSI M100-S17 method
[18] = test system: Enterococcus faecalis; test: Antibacterial activity against Enterococcus faecalis assessed as resistant isolates by CLSI M100-S17 method
[19] = test system: Enterococcus faecium; test: Antibacterial activity against Enterococcus faecium by CLSI M100-S17 method
[20] = test system: Enterococcus faecium; test: Antibacterial activity against Enterococcus faecium assessed as susceptible isolates by CLSI M100-S17 method
[21] = test system: Enterococcus faecium; test: Antibacterial activity against Enterococcus faecium assessed as intermediate isolates by CLSI M100-S17 method
[22] = test system: Enterococcus faecium; test: Antibacterial activity against Enterococcus faecium assessed as resistant isolates by CLSI M100-S17 method

Question: How did the MIC50 [1] turn out when `CC(=O)NC[C@H]1CN(c2ccc(N3CCOCC3)c(F)c2)C(=O)O1` [LINEZOLID] was run?
Answer: 2 mg/L (≈ 5.93 µM)

Question: What about the MIC90 [1] of the same compound?
Answer: 2 mg/L (≈ 5.93 µM)

Question: And the Activity [2]?
Answer: 100%

Question: And the Activity [3]?
Answer: 0%

Question: What about the MIC50 [4] of the same compound?
Answer: 2 mg/L (≈ 5.93 µM)

Question: And the MIC90 [4]?
Answer: 4 mg/L (≈ 11.9 µM)

Question: What about the MIC50 [5] of the same compound?
Answer: 0.5 mg/L (≈ 1.48 µM)

Question: And the MIC90 [5]?
Answer: 1 mg/L (≈ 2.96 µM)

Question: And the Activity [6]?
Answer: 100%

Question: And the Activity [7]?
Answer: 0%

Question: What about the MIC50 [8] of the same compound?
Answer: 1 mg/L (≈ 2.96 µM)

Question: And the MIC90 [8]?
Answer: 1 mg/L (≈ 2.96 µM)

Question: And the MIC50 [9]?
Answer: 0.5 mg/L (≈ 1.48 µM)

Question: And the MIC90 [9]?
Answer: 1 mg/L (≈ 2.96 µM)

Question: What about the Activity [10] of the same compound?
Answer: 100%

Question: What about the MIC50 [11] of the same compound?
Answer: 1 mg/L (≈ 2.96 µM)

Question: And the MIC90 [11]?
Answer: 1 mg/L (≈ 2.96 µM)

Question: And the Activity [12]?
Answer: 100%

Question: What about the MIC50 [13] of the same compound?
Answer: 1 mg/L (≈ 2.96 µM)

Question: What about the MIC90 [13] of the same compound?
Answer: 1 mg/L (≈ 2.96 µM)

Question: And the Activity [14]?
Answer: 100%

Question: What about the MIC50 [15] of the same compound?
Answer: 2 mg/L (≈ 5.93 µM)

Question: What about the MIC90 [15] of the same compound?
Answer: 2 mg/L (≈ 5.93 µM)

Question: And the Activity [16]?
Answer: 98.7%

Question: And the Activity [17]?
Answer: 1.3%

Question: And the Activity [18]?
Answer: 0%

Question: And the MIC50 [19]?
Answer: 2 mg/L (≈ 5.93 µM)

Question: And the MIC90 [19]?
Answer: 2 mg/L (≈ 5.93 µM)

Question: What about the Activity [20] of the same compound?
Answer: 91.4%

Question: What about the Activity [21] of the same compound?
Answer: 8.6%

Question: What about the Activity [22] of the same compound?
Answer: 0%
